Data set [1] in a line: Therapeutic index, ratio of TC50 for mouse RAW264.7 cells to EC50 for Leishmania infantum zymodeme MON-1 axenic amastigotes after 48 hrs. The following applies: read-out: TI. The procedure, abridged:
(§1)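 Index calculated as TC50 on RAW 264.7 macrophages (MTT assay) divided by EC50 on L. infantum promastigotes or axenic amastigotes, using the same incubation time (24 or 48 h) for both.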

The subject of data set [2] is Leishmania infantum. Nature of the data set: Antileishmanial activity against Leishmania infantum zymodeme MON-1 axenic amastigotes assessed as parasite survival after 48 hrs. Format: functional, organism-based. The following applies: zymodeme MON-1, 48 h. The procedure, abridged: (§2)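 Axenic amastigotes grown cell-free at 37 °C, 5% CO2 in MAA/20 (modified medium 199 with Hank's salts, tryptocasein, glucose, glutamine, NaHCO3, hemin, 25 mM HEPES, pH 6.5, 20% heat-inactivated FBS). Compounds in DMSO (≤1% v/v) at 10–100 µg/mL, 37 °C. Viability read after TO-PRO-3 staining (10 min, room temperature) by ImageStream imaging cytometry, ≥10,000 events per sample.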

Data set [3] can be described thus: Therapeutic index, ratio of TC50 for mouse RAW264.7 cells to EC50 for Leishmania infantum zymodeme MON-1 promastigotes after 48 hrs. The following applies: read-out: TI. The method, boiled down:
as §1

Data set [4] in a line: Cytotoxicity against mouse RAW264.7 cells after 48 hrs by MTT assay. Format: cell-based. The following applies: read-out: TC50. The method, boiled down: (§3)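 RAW 264.7 cells in RPMI 1640 with L-glutamine, 10% FBS and penicillin/streptomycin, seeded at 1×10^5 cells/well and left to adhere overnight at 37 °C, 5% CO2. Compounds at 10, 50 and 100 µg/mL, 37 °C. MTT (5 mg/mL) added for 4 h, formazan dissolved in DMSO, A540 read. Survival expressed as percent of untreated control, in triplicate. TC50 taken as the 50% macrophage-death concentration.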

Data set [5] deals with Leishmania infantum. Nature of the data set: Antileishmanial activity against Leishmania infantum zymodeme MON-1 promastigotes assessed as parasite survival after 48 hrs. The following applies: zymodeme MON-1, 48 h. The format is functional, organism-based. The method, boiled down: (§4)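 Log-phase promastigotes from 26 °C Schneider's Drosophila medium with 10% heat-inactivated FCS, pH 7.2, adjusted to 5×10^6 parasites/mL. Compounds in DMSO (≤1% v/v) at 10–100 µg/mL, incubated at 26 °C. Surviving promastigotes counted in a Neubauer chamber and compared with drug-free controls.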

Data set [6] in a line: Therapeutic index, ratio of TC50 for mouse RAW264.7 cells to EC50 for Leishmania infantum zymodeme MON-1 axenic amastigotes. The following applies: read-out: TI. The procedure, abridged:
as §1

Data set [7] deals with Leishmania infantum. Nature of the data set: Antileishmanial activity against Leishmania infantum zymodeme MON-1 axenic amastigotes assessed as parasite survival after 24 hrs. The format is functional, organism-based. The following applies: zymodeme MON-1, 24 h. The procedure, abridged:
as §2

A short description of data set [8]: Therapeutic index, ratio of TC50 for mouse RAW264.7 cells to EC50 for Leishmania infantum zymodeme MON-1 promastigotes after 24 hrs. The following applies: read-out: TI. The procedure, abridged:
as §1

Data set [9] in a line: Cytotoxicity against mouse RAW264.7 cells after 24 hrs by MTT assay. Format: cell-based. The following applies: read-out: TC50. The method, boiled down:
as §3
Background: Tetrazolium assays rely on reduction of a dye to a coloured formazan, in cell work by metabolically active cells.

The subject of data set [10] is Leishmania infantum. Nature of the data set: Antileishmanial activity against Leishmania infantum zymodeme MON-1 promastigotes assessed as parasite survival after 24 hrs. The following applies: zymodeme MON-1, 24 h. The format is functional, organism-based. The procedure, abridged:
as §4

The structures appear in SMILES notation. In brackets after ≈: the same amount, converted by molar mass.

With `O=C(C[C@@H](c1ccccc1)[C@H]1C(=O)Nc2ccccc21)c1ccccc1` (relative stereo), the values for the selectivity ratio at 48 h in data set [1] and in [3] were 11.2 and 10.6, respectively. For the same compound, the EC50 in the data set with Leishmania infantum [2] amounted to 5.9 µg/mL (≈ 17.3 µM); with Leishmania infantum [5], 6.3 µg/mL (≈ 18.5 µM); in the data set on Leishmania infantum [7] it was 15.3 µg/mL (≈ 44.8 µM); with Leishmania infantum [10], 16.2 µg/mL (≈ 47.5 µM). In addition, the EC95 with Leishmania infantum [2] is 69.4 µg/mL (≈ 203 µM); with Leishmania infantum [5] it was 72.1 µg/mL (≈ 211 µM); in the data set on Leishmania infantum [7], 75.6 µg/mL (≈ 221 µM); in the data set on Leishmania infantum [10] it was 77.8 µg/mL (≈ 228 µM). The CC50 at 48 h in data set [4] amounted to 66.6 µg/mL (≈ 195 µM). The selectivity ratio in data set [6] was 4.7. Further, the selectivity ratio at 24 h in [8] was determined as 4.4. Besides, the CC50 at 24 h in data set [9] was 71.6 µg/mL (≈ 210 µM).

On to `Cc1ccc([C@H](CC(=O)c2ccccc2)[C@H]2C(=O)Nc3ccccc32)cc1` (relative stereo), for which the selectivity ratio at 48 h in data set [1] and in data set [3] was 1.3 each time. The EC50 in the data set with Leishmania infantum [2] amounted to 48.4 µg/mL (≈ 136 µM); with Leishmania infantum [5], 51.6 µg/mL (≈ 145 µM); in the data set on Leishmania infantum [7], 60.1 µg/mL (≈ 169 µM); with Leishmania infantum [10], 62 µg/mL (≈ 174 µM). Further, the EC95 is 94.3 µg/mL (≈ 265 µM) in the data set on Leishmania infantum [2], 96 µg/mL (≈ 270 µM) in the data set with Leishmania infantum [5], 99.5 µg/mL (≈ 280 µM) in the data set with Leishmania infantum [7] and 111 µg/mL (≈ 312 µM) in the data set on Leishmania infantum [10]. Moreover, in data set [4], the CC50 at 48 h stood at 67.6 µg/mL (≈ 190 µM). The selectivity ratio in data set [6] stood at 1.6. In addition, the selectivity ratio at 24 h in data set [8] was 1.5. Further, the CC50 at 24 h in data set [9] turned out to be 93.3 µg/mL (≈ 262 µM).

For the compound `COc1ccc([C@H](CC(=O)c2ccccc2)[C@H]2C(=O)Nc3ccccc32)cc1` (relative stereo), the figures for the selectivity ratio at 48 h in data set [1] and in [3] were 2.7 and 2.5, respectively. For the same compound, the EC50 in the data set with Leishmania infantum [2] stood at 13.1 µg/mL (≈ 35.3 µM); with Leishmania infantum [5], 14.2 µg/mL (≈ 38.2 µM); in the data set with Leishmania infantum [7], 24.2 µg/mL (≈ 65.2 µM); in the data set on Leishmania infantum [10], 29.7 µg/mL (≈ 80 µM). The EC95 in the data set on Leishmania infantum [2] came out at 71.2 µg/mL (≈ 192 µM); with Leishmania infantum [5] it was 74 µg/mL (≈ 199 µM); in the data set with Leishmania infantum [7], 75.4 µg/mL (≈ 203 µM); in the data set on Leishmania infantum [10] it was 78.5 µg/mL (≈ 211 µM). Also, the CC50 at 48 h in [4] is 35.4 µg/mL (≈ 95.3 µM). In data set [6], the selectivity ratio is 1.7. The selectivity ratio at 24 h in data set [8] worked out at 1.3. Further, the CC50 at 24 h in data set [9] was 41 µg/mL (≈ 110 µM).

As to `C[C@@H]1[C@H](O)[C@@H](C)/C=C/C=C/C=C/C=C/C=C/C=C/C=C/[C@H](O[C@@H]2O[C@H](C)[C@@H](O)[C@H](N)[C@@H]2O)C[C@@H]2O[C@](O)(C[C@@H](O)C[C@@H](O)[C@H](O)CC[C@@H](O)C[C@@H](O)CC(=O)O[C@H]1C)C[C@H](O)[C@H]2C(=O)O` [AMPHOTERICIN B], the selectivity ratio at 48 h in data set [1] and in data set [3] was 8.2 in each case. The EC50 in the data set on Leishmania infantum [2] was 0.4 µg/mL (≈ 0.433 µM); with Leishmania infantum [5] it was 0.4 µg/mL (≈ 0.433 µM); with Leishmania infantum [7], 0.5 µg/mL (≈ 0.541 µM); with Leishmania infantum [10] it was 0.55 µg/mL (≈ 0.595 µM). In addition, the EC95 was determined as 3.4 µg/mL (≈ 3.68 µM) in the data set on Leishmania infantum [2], 3.9 µg/mL (≈ 4.22 µM) in the data set on Leishmania infantum [5], 3.9 µg/mL (≈ 4.22 µM) in the data set on Leishmania infantum [7] and 3.9 µg/mL (≈ 4.22 µM) in the data set on Leishmania infantum [10]. Also, the CC50 at 48 h in data set [4] is 3.1 µg/mL (≈ 3.35 µM). In addition, the selectivity ratio in [6] came out at 39.1. For the same compound, the selectivity ratio at 24 h in data set [8] turned out to be 35.1. The CC50 at 24 h in data set [9] turned out to be 19.6 µg/mL (≈ 21.2 µM).

Regarding `O=C(/C=C/c1ccccc1)c1ccccc1` [CHALCONE], the selectivity ratio at 48 h came to 23.7 in [1] and 20.1 in data set [3]. In addition, the EC50 with Leishmania infantum [2] was 1.3 µg/mL (≈ 6.24 µM); in the data set with Leishmania infantum [5], 1.5 µg/mL (≈ 7.2 µM); with Leishmania infantum [7] it was 5.1 µg/mL (≈ 24.5 µM); in the data set with Leishmania infantum [10], 5.7 µg/mL (≈ 27.4 µM). The EC95 in the data set with Leishmania infantum [2] is 69.9 µg/mL (≈ 336 µM); in the data set with Leishmania infantum [5] it was 71.1 µg/mL (≈ 341 µM); in the data set on Leishmania infantum [7] it was 79.5 µg/mL (≈ 382 µM); in the data set with Leishmania infantum [10], 83.5 µg/mL (≈ 401 µM). In addition, the CC50 at 48 h in [4] was determined as 30.7 µg/mL (≈ 147 µM). For the same compound, in data set [6], the selectivity ratio came out at 5.5. Besides, in [8], the selectivity ratio at 24 h was 4.9. For the same compound, the CC50 at 24 h in data set [9] was 28.1 µg/mL (≈ 135 µM).

With `O=C1Cc2ccccc2N1` [OXINDOLE], the selectivity ratio at 48 h is 2.2 in data set [1] and 2.1 in data set [3]. The EC50 with Leishmania infantum [2] is 69.5 µg/mL (≈ 522 µM); with Leishmania infantum [5] it was 72.4 µg/mL (≈ 544 µM); in the data set with Leishmania infantum [7] it was 199 µg/mL (≈ 1490 µM); in the data set with Leishmania infantum [10], 232 µg/mL (≈ 1750 µM). Also, the EC95 with Leishmania infantum [2] amounted to 136 µg/mL (≈ 1020 µM); with Leishmania infantum [5], 146 µg/mL (≈ 1100 µM); in the data set on Leishmania infantum [7] it was 430 µg/mL (≈ 3230 µM); in the data set on Leishmania infantum [10], 447 µg/mL (≈ 3360 µM). For the same compound, in data set [4], the CC50 at 48 h is 154 µg/mL (≈ 1160 µM). Moreover, in [6], the selectivity ratio was 0.6. For the same compound, the selectivity ratio at 24 h in data set [8] came out at 0.5. The CC50 at 24 h in [9] is 126 µg/mL (≈ 945 µM).

As a reminder, the EC50 is the concentration needed to bring the measured effect to its halfway point. The term EC95 denotes the concentration needed for an effect of 95%.

(Values after ChEMBL document CHEMBL3102842, “Direct synthesis of C3-mono-functionalized oxindoles from N-unprotected 2-oxindole and their antileishmanial activity” (Bioorg Med Chem, 2014).)
